Tests used:
[1] = Inhibition of LPS induced NF-kappa-B transcriptional activity in mouse RAW264.7 cells after 20 hrs by SEAP reporter assay; format: cell-based; details: RAW264.7, 20 h
Summary of the method: (§1)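 RAW 264.7 cells stably transfected with an NF-κB-driven SEAP reporter, stimulated with LPS. Culture supernatants were heated to 65 °C for 5 min, then reacted in the dark with 4-methylumbelliferyl phosphate (500). SEAP activity was read as RFU at ex 360/em 450 nm. Results are given as IC50 or as % inhibition at 30, from three independent experiments, each averaged from triplicates.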

RAW264.7 = assay: Inhibition of LPS induced NF-kappa-B transcriptional activity in mouse RAW264.7 cells at 30 uM after 20 hrs by SEAP reporter assay; format: cell-based; summary of the method: as §1

| Structure (SMILES) | IC50 [1] [µM] | inhibition (RAW264.7) [%] |
| --- | --- | --- |
| COc1ccc(Cc2nc3ccccc3[nH]2)cc1 | 1.7 | 90 |
| Clc1cccc(Cc2nc3ccccc3[nH]2)c1 | 10 | 66 |
| COc1ccc(Cc2nc3ccccc3s2)cc1 | 9 | 67 |
| COc1ccc(Cc2nc3ccccc3o2)cc1 | > 30 | 42 |
| Clc1ccc(Cc2nc3ccccc3[nH]2)cc1Cl | 15 | 63 |
| O=[N+]([O-])c1ccc(Cc2nc3ccccc3[nH]2)cc1 | 12 | 64 |
| CS(=O)(=O)c1ccc(Cc2nc3ccccc3[nH]2)cc1 | 28 | 43 |
| Nc1ccc(Cc2nc3ccccc3[nH]2)cc1 | > 30 | 40 |
| COc1cc(Cc2nc3ccccc3[nH]2)cc(OC)c1OC | > 30 | 32 |
| Clc1ccc(Cc2nc3cc(Cl)ccc3[nH]2)cc1 | 5 | 76 |
| Oc1ccc(Cc2nc3ccccc3[nH]2)cc1 | 6 | 75 |
| COc1ccc(Cc2nc3ccccc3[nH]2)cc1OC | > 30 | 32 |
| COc1ccc(Cc2nc3cc(Cl)ccc3[nH]2)cc1 | 10 | 66 |

The next lines start with results.

| IC50 [1] [µM] | Structure (SMILES) | inhibition (RAW264.7) [%] |
| --- | --- | --- |
| 2.4 | COc1ccccc1Cc1nc2ccccc2[nH]1 | 85 |
| > 30 | COc1ccc(CCc2nc3ccccc3[nH]2)cc1 | 50 |
| 19 | Cc1ccc(Cc2nc3ccccc3[nH]2)cc1 | 60 |
| > 30 | Clc1ccc(-c2nc3ccccc3[nH]2)cc1 | 12 |
| > 30 | Clc1ccccc1Cc1nc2ccccc2[nH]1 | 33 |
| 18.4 | c1ccc(Cc2nc3ccccc3[nH]2)cc1 [BENDAZOL] | 43 |
| > 30 | c1ccc(-c2nc3ccccc3[nH]2)cc1 | 22 |
| > 30 | COc1ccc(Cc2nc3cc(OC)ccc3[nH]2)cc1 | 61 |
| > 30 | Clc1ccc2[nH]c(Cc3ccccc3)nc2c1 | 31 |
| 18 | COc1ccc2[nH]c(Cc3ccccc3)nc2c1 | 45 |
| > 30 | c1ccc(Cc2nc3ccccc3o2)cc1 | 33 |
| > 30 | COc1ccc(-c2nc3ccccc3[nH]2)cc1 | 22 |
| 16.4 | FC(F)(F)c1ccc(Cc2nc3ccccc3[nH]2)cc1 | 55 |
| 6 | Oc1ccc(Cc2nc3ccccc3[nH]2)cc1O | 75 |
| 10 | CC(C)CCOc1cccc(O)c1C(=O)/C=C/c1ccc(O)cc1 |  |
| 2.4 | Clc1ccc(Cc2nc3ccccc3[nH]2)cc1 | 85 |

Reference: ChEMBL document CHEMBL3769325, “Exploration of 2-benzylbenzimidazole scaffold as novel inhibitor of NF-κB” (Bioorg Med Chem, 2016)
